Assay results as given in ChEMBL document CHEMBL1759933, “Synthesis, human monoamine oxidase inhibitory activity and molecular docking studies of 3-heteroarylcoumarin derivatives” (Eur J Med Chem, 2011).

Experiments:
Homo sapiens = species: Homo sapiens; test: Selectivity index, ratio of IC50 for human recombinant MAO-A to IC50 for human recombinant MAO-B
How it was run: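 SI is IC50(hMAO-A)/IC50(hMAO-B), from IC50s measured by Amplex Red/HRP fluorimetry of p-tyramine-driven H2O2 with baculovirus-expressed human isoforms (mean of five experiments each). Where no MAO-A IC50 was reached, the highest concentration tested was taken as that IC50.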

[1] = target: T1, Amine oxidase [flavin-containing] B (Homo sapiens, UniProt P27338); test: Inhibition of human recombinant MAO-B expressed in BTI-TN-5B1-4 cells assessed as H2O2 production using para-tyramine substrate by fluorimetric method; format: cell-based
T1 sequence (P27338 whole entry): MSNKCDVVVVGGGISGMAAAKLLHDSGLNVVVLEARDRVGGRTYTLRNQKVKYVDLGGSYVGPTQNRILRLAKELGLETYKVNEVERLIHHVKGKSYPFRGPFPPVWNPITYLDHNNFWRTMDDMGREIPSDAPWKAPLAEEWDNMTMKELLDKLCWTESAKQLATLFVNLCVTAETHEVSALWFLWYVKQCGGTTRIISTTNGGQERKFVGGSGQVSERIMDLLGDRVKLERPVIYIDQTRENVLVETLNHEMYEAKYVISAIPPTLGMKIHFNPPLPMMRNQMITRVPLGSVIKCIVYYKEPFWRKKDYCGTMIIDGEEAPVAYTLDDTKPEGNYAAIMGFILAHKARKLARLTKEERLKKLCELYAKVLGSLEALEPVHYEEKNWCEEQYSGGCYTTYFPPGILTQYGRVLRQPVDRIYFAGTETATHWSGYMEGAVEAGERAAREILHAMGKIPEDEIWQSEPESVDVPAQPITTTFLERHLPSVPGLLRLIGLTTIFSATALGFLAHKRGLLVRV

[2] = target: T2, Amine oxidase [flavin-containing] A (Homo sapiens, UniProt P21397); test: Inhibition of human recombinant MAO-A expressed in BTI-TN-5B1-4 cells assessed as H2O2 production using para-tyramine substrate at 100 uM by fluorimetric method; format: cell-based; conditions: bti-tn-5b1-4, 100 µM
T2 sequence (P21397 whole entry): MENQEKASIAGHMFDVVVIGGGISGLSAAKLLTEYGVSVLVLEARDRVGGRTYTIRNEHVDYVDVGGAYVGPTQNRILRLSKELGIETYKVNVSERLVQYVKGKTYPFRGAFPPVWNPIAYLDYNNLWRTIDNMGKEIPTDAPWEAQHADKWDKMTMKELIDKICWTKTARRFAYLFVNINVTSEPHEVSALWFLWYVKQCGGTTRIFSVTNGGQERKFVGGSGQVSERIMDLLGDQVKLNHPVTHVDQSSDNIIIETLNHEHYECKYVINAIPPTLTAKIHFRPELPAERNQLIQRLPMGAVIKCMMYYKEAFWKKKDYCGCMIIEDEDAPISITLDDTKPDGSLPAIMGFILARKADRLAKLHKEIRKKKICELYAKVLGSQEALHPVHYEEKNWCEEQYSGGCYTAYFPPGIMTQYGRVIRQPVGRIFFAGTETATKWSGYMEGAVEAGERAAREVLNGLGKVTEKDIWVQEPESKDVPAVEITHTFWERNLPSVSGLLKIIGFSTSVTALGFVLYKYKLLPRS

[3] = target: T2, Amine oxidase [flavin-containing] A; test: Inhibition of human recombinant MAO-A expressed in BTI-TN-5B1-4 cells assessed as H2O2 production using para-tyramine substrate by fluorimetric method; format: cell-based
[4] = target: T1, Amine oxidase [flavin-containing] B; test: Inhibition of human recombinant MAO-B expressed in BTI-TN-5B1-4 cells assessed as H2O2 production using para-tyramine substrate at 100 uM by fluorimetric method; format: cell-based; conditions: bti-tn-5b1-4, 100 µM

Row | Ratio IC50 (Homo sapiens) | IC50 [1] [nM] | inhibition (INH) [2] | IC50 [3] [nM] | inhibition (INH) [4] | Compound
1 | > 380 | 263 | Not Active |  |  | COc1ccc2cc(-c3cccs3)c(=O)oc2c1
2 | > 75 | 55.6 |  | 4160 |  | COc1ccc2cc(-c3ccsc3)c(=O)oc2c1
3 | > 428 | 234 | Not Active |  |  | COc1ccc2oc(=O)c(-c3ccsc3)cc2c1
4 |  |  | Not Active |  | Not Active | COc1cc(OC)c2cc(-c3c[nH]c4ccccc34)c(=O)oc2c1
5 |  |  | Not Active |  | Not Active | COc1cc(OC)c2cc(-c3cccs3)c(=O)oc2c1
6 | > 7.5 | 13300 | Not Active |  |  | O=c1oc2ccccc2cc1-c1ccsc1
7 |  |  | Not Active |  | Not Active | COc1cc(OC)c2cc(-c3ccsc3)c(=O)oc2c1

The remaining lines, values behind:

Row | Compound | Ratio IC50 (Homo sapiens) | IC50 [1] [nM] | inhibition (INH) [2] | IC50 [3] [nM] | inhibition (INH) [4]
8 | O=c1oc2ccccc2cc1-c1cccs1 | > 15 | 6370 | Not Active |  | 
9 | COc1ccc2oc(=O)c(-c3cccs3)cc2c1 | > 158 | 634 | Not Active |  | 
10 | COc1ccc2oc(=O)c(-c3c[nH]c4ccccc34)cc2c1 |  |  | Not Active |  | Not Active
11 | COc1ccc2cc(-c3c[nH]c4ccccc34)c(=O)oc2c1 | > 210 | 46 |  | 9670 | 
12 | O=c1oc2ccccc2cc1-c1c[nH]c2ccccc12 | > 52 | 1920 | Not Active |  | 
